Published values from different studies.
Protocols differ between the studies behind these lines.
Matrix: plasma

| Compound | system | conditions | quantity | value |
| --- | --- | --- | --- | --- |
| CC(C)(O)c1cn(-c2ccc(-c3cc(F)c(CO)c(S(C)(=O)=O)c3)cc2F)c(C(C)(C)c2c(Cl)cccc2Cl)n1 | male cynomolgus monkey | intravenous, 1 mg/kg, single dose | half-life | 10 to 12 h |
| CCN(CC)C(=O)[C@@]1(c2ccccc2)C[C@H]1CN | male cynomolgus monkey | oral, 30 mg/kg | half-life | 6.3 h |
| CCOC(=O)[C@@]12C[C@@H]1[C@@H](n1ccc3c(NC)nc(C#Cc4ccc(Cl)s4)nc31)[C@H](O)[C@@H]2O | male Sprague-Dawley rat | oral, 1 mg/kg | Cmax | 9.97 ng/mL |
| CCc1cc(C(=O)NC)c2nccc(N3CCc4c(cc(Cn5ccnc5)cc4-c4cn(C)nc4C(F)(F)F)C3=O)c2c1 | male Sprague-Dawley rat | oral, 50 mg/kg | Cmax | 18400 ng/mL |
| C=CC(=O)N1CC2CC(n3nc(-c4ccc(C(=O)Nc5ccccn5)cc4)c4c(N)ncnc43)CC2C1 (centres unmarked) | male Wistar rat | oral, 30 mg/kg | Cmax | 1260 ng/mL |
| COc1cc2c3c(n(CCCN4CCOCC4)c(=O)c2cc1OC)-c1cc2c(cc1C3=O)OCO2 | male Fischer 344 rat | intravenous, 12 mg/m², single dose | Cmax | 406 ng/mL |
| CCCC[C@@H]1NC(=O)[C@H](Cc2ccc(O)cc2)NC(=O)[C@@H]2CCCN2C(=O)[C@H](CC(=O)O)NC(=O)[C@H](C)NC(=O)[C@H](Cc2ccccc2)NC(=O)[C@@H]2CSCCC(=O)N3CN(CN(C3)C(=O)CCSC[C@@H](C(=O)N[C@@H](C)C(N)=O)NC1=O)C(=O)CCSC[C@H](NC(C)=O)C(=O)N[C@@H](CC(C)(C)C)C(=O)N1CCC[C@H]1C(=O)N[C@@H](CCC(=O)O)C(=O)N[C@H](CCCCNC(=O)CCc1cn(CCOCCOCCOCCOCCOCCC(=O)N[C@H]3CSCCC(=O)N4CN5CN(C4)C(=O)CCSC[C@H](NC(=O)[C@@H](CC(=O)O)NC(=O)[C@H](Cc4cccc6ccccc46)NC(=O)[C@@H]4CCCN4C3=O)C(=O)N[C@@H](CCSC)C(=O)N[C@@H](CCCCNC(=N)N)C(=O)N[C@@H](CC(=O)O)C(=O)N[C@@H](Cc3c[nH]c4ccccc34)C(=O)N[C@@H](CO)C(=O)N[C@@H]([C@@H](C)O)C(=O)N3CCC[C@H]3C(=O)N3C[C@H](O)C[C@H]3C(=O)N[C@@H](Cc3c[nH]c4ccccc34)C(=O)N[C@H](C(N)=O)CSCCC5=O)nn1)C(=O)N1CCC[C@H]1C(=O)N[C@@H](Cc1ccc(O)cc1)C(=O)N2 | cynomolgus monkey | intravenous, 1 mg/kg, infusion | half-life | 0.5 h |
| CN(C(=O)n1cnc(-c2ccc[n+]([O-])c2)c1)C1CCCCC1 | male cynomolgus monkey | oral, 0.3 mg/kg | half-life | 2.2 h |
